Results collected from several papers.
Each line is one published result; the experiments were not run side by side.

Compound	assay	test system	conditions	solubility
Brc1cccc(Nc2nc(NCc3ccccc3)c3ccccc3n2)c1		aqueous buffer	pH 5	0.03 µg/mL
CCn1c(-c2nc3cc(C(=O)N4CCC[C@@H](N)C4)cc(OC)c3n2C)cc2cccnc21		aqueous buffer		396 µM
O=C(c1ccccn1)N(Cc1cccs1)C1(C(=O)NC2CCCCC2)CCCCC1		aqueous buffer	pH 5	5.7 µg/mL
CCOc1ccc2cc(-c3nn(C(C)(C)C)c(N)c3C(N)=O)cnc2c1		PBS	pH 6.5, 25 °C	26 µM
FC(F)(F)c1ccc2c(c1)nc(N1CCNCC1)n2Cc1ccccc1	shake flask	aqueous buffer	20 h, pH 6.5, 25 °C	200 µM
CS(=O)(=O)c1ncn2c(NCc3c(F)ccc4c3CCO4)ncc(-c3ccc(C4CC4)nc3)c12		FaSSIF		26.5 µg/mL
COc1c(Cl)cccc1Nc1nc(NCc2ccccc2)c2ccccc2n1		aqueous buffer	pH 7.4	0.06 µg/mL
CCc1nc2nc(C)cc(Nc3ccc(S(F)(F)(F)(F)F)cc3)n2n1	nephelometry	aqueous buffer	pH 6.5	34 to 66 µM
Cc1cc2[nH]c(-c3cc(F)cc(F)c3)nc2c(N2CCC(CN3CCN(C)CC3)CC2)n1	shake flask	aqueous buffer	pH 6.5	> 200 µM
COC(=O)Nc1nc2cc(C(=O)c3ccc(F)cc3)ccc2[nH]1		water	24 h	< 1 µg/mL
CCOc1nc2nc(C)cc(Nc3ccc(S(F)(F)(F)(F)F)cc3)n2n1	nephelometry	aqueous buffer	pH 6.5	4 to 8 µM
Cc1ccc(-n2sc(=O)n(Cc3ccc(F)cc3)c2=O)cc1		aqueous buffer		~200 µM
COc1cc(F)c(S(=O)(=O)N2CCN(S(=O)(=O)c3cccc(N)c3)CC2)c(F)c1		aqueous buffer		< 0.4 µg/mL
CN(CCOc1ccc(CC2SC(=O)NC2=O)cc1)c1ccccn1 (stereo not shown)		aqueous buffer	pH 7.4	≥ 144 µM
CN1CCN([C@H]2CC[C@@H](Nc3nccc4[nH]c(-c5cc(F)cc(F)c5)nc34)CC2)CC1	shake flask	aqueous buffer	pH 6.5	> 200 µM
COc1cc(OC)cc(N(CCNC(C)C)c2ccc3ncc(-c4cnn(C)c4)nc3c2)c1		aqueous buffer	pH 7.65	150 µg/mL
CC(=O)Oc1ccccc1C(=O)O		PBS	pH 7.4	12600 µg/mL
CC(C)(C)n1nc(-c2ccc3nc(OC4CC4)ccc3c2)c(C(N)=O)c1N		PBS	pH 6.5, 25 °C	96.3 µM
CN1CCN(C2=Nc3cc(Cl)ccc3Nc3ccccc32)CC1		FaSSIF	24 h, pH 7.4, 37 °C	350 µg/mL
OCc1n(Cc2ccc3ccccc3c2)cc[n+]1Cc1ccc2ccccc2c1.[Br-]		water		< 500 µg/mL
O=C(Nc1ccc(S(=O)(=O)N2CCC(Cl)CC2)cc1)c1ccc([N+](=O)[O-])o1		PBS	pH 7.4	9.4 µM
c1ccc(CNc2nc(N3CCNc4ccccc43)nc3ccccc23)cc1		aqueous buffer	pH 5	> 36 µg/mL
CCc1nc2ccc(Cl)cn2c1C(=O)NCc1ccc(N2CCC(c3ccc(OC(F)(F)F)cc3)CC2)cc1		PBS		61 µM
CCCn1nc(C(=O)N2CCCCC2)c2c1CCC(NCCN1CCCCC1)C2 (stereo not shown)		PBS	16 h, pH 7.4	1740 µM
CCC(F)(F)c1nc2nc(C)cc(Nc3ccc(C(F)(F)F)cc3)n2n1	nephelometry	aqueous buffer	pH 6.5	17 to 34 µM
Cc1ccc(F)cc1Nc1nc(NCc2ccccc2)c2ccccc2n1		aqueous buffer	pH 7.4	0.04 µg/mL
Cc1cc(Nc2ccc(C(F)(F)F)cc2)n2nc(C3CC3)nc2n1	nephelometry	aqueous buffer	pH 6.5	38 to 75 µM
Fc1ccc(-c2nc3c(N4CCCN(CC5CC5)CC4)nccc3[nH]2)cc1F	shake flask	aqueous buffer	pH 6.5	> 200 µM

Compound	assay	test system	conditions	solubility
CCOc1ccc2cc(-c3nn(CC4CC4)c(N)c3C(N)=O)ccc2n1		PBS	pH 6.5, 25 °C	10.9 µM
Cc1cc(Nc2ccc(Cl)cc2)n2nc(C(C)(F)F)nc2n1	nephelometry	aqueous buffer	pH 6.5	77 to 150 µM
O=C(NCCN1CCCC1)c1cc(-c2ccc(CN3CCOCC3)cc2)nc2ccc(F)cc12		simulated gastric fluid	4 h, pH 2, 37 °C, acidic	> 6490 µM
Clc1ccc2c(nc(N3CCNCC3)n2Cc2ccccc2)c1Br	shake flask	aqueous buffer	20 h, pH 6.5, 25 °C	50 µM
O=C(CCCCCCC(=O)Nc1ccccc1)NO	HPLC	water	48 h, pH 6, 25 °C	160 µg/mL
CC(C)CC(=O)N1CCC[C@H](COc2cccc3c2C(N)=NS(=O)(=O)N3)C1		aqueous buffer	pH 7.1	240 µM
CC(C)(C)n1nc(-c2cnc3cc(F)ccc3c2)c(C(N)=O)c1N		PBS	pH 6.5, 25 °C	> 100 µM
N=C(N)NCc1ccc(NC(=O)c2ccc(C(=O)Nc3ccc(C4=CCN(C(=N)N)CC4)cc3)cn2)cc1	shake flask	aqueous buffer	pH 7.4	4.5 µg/mL
O=C(O)c1ccc(-c2ccc(-c3cc4ccc(O)cc4oc3=O)cc2)cc1	shake flask	PBS	36 h, pH 7.4	52.5 µM
NCCCCNc1nc2cc(Cl)ccc2n1Cc1ccccc1	shake flask	aqueous buffer	20 h, pH 6.5, 25 °C	≥ 200 µM
O=C(Nc1ccc(F)cc1C(=O)O)c1ccc(-c2ccccc2)cc1	shake flask	aqueous buffer	24 h, pH 6.5, 25 °C	10 µM
CN1CCN(C(=O)C2CCN(c3nccc4[nH]c(-c5ccc(F)c(F)c5)nc34)CC2)CC1	shake flask	aqueous buffer	pH 6.5	> 200 µM
Cc1cc(F)cc(Nc2nc(NCc3ccccc3)c3ccccc3n2)c1		aqueous buffer	pH 6.2	< 0.01 µg/mL
O=C1NCCc2nc(OCc3cccc(F)c3)ccc21		FaSSIF	24 h, pH 7.2	114 µM
CCCCCCN1CCCC1=O		PBS	48 h, pH 7.4, 25 °C	79000 µM
COc1cccc2c(NCc3ccccc3)nc(-n3c(=O)oc4ccccc43)nc12		aqueous buffer	pH 7.4	< 0.01 µg/mL
CCc1ccccc1-n1nc(C)c(C(=O)Nc2ccc3ccccc3n2)c1C	HPLC	PBS	6 h, pH 7.4	5.9 µg/mL
Brc1ccc2c(c1)nc(C1CCNCC1)n2Cc1ccccc1	shake flask	aqueous buffer	20 h, pH 6.5, 25 °C	110 µM
Cc1c(F)cccc1Nc1nc(NCc2ccccc2)c2ccccc2n1		aqueous buffer	pH 5	8.4 µg/mL
CC[C@H](C)[C@H](NC(=O)[C@H](CCCNC(=N)N)NC(=O)[C@H](CCC(=O)O)NC(C)=O)C(=O)N[C@H]1CSSC[C@@H](C(=O)N[C@H](C(N)=O)[C@@H](C)O)NC(=O)[C@H](CCCNC(=N)N)NC(=O)[C@H](Cc2c[nH]cn2)NC(=O)[C@H](C)NC(=O)CNC(=O)[C@H](Cc2c[nH]c3ccccc23)NC(=O)[C@H](CC(=O)O)NC(=O)[C@H](CCC(N)=O)NC(=O)[C@H](Cc2c[nH]c3ccccc23)NC(=O)[C@H](C(C)C)NC1=O		PBS	pH 7.4	4290 µg/mL
COc1ccc(Nc2nc(NCc3ccccc3)c3ccccc3n2)cc1F		aqueous buffer	pH 7.4	0.08 µg/mL
CCc1cc(O)ccc1-c1ccc2c(-c3nc4c([nH]3)CN(C(C)C)[C@H](C(=O)N3CC(N(C)C)C3)C4)n[nH]c2c1		aqueous buffer		13 µM
COc1cccc(OC)c1-c1nc(C(=O)N[C@@H](CC(C)C)C(=O)O)cn1-c1cccc2ccccc12		aqueous buffer	pH 5	103 µg/mL
Cc1cccc(C(=O)Nc2cccc(NC(=O)c3ccccc3)c2)c1		PBS	pH 7.4	0.82 µM
CC(C)C[C@H](NC(=O)[C@H](CCc1ccccc1)NC(=O)CN1CCOCC1)C(=O)N[C@@H](Cc1ccccc1)C(=O)N[C@@H](CC(C)C)C(=O)[C@@]1(C)CO1		PBS	24 h, pH 7.4, 37 °C	1.56 µM
Cc1c(N(C)C)c(=O)n(-c2ccccc2)n1C		PBS	pH 7.4	46300 µg/mL
CS(=O)(=O)N1CCN(Cc2cc3nc(-c4cccc5[nH]ncc45)nc(N4CCOCC4)c3s2)CC1		FeSSIF		6 µg/mL
